Experimental data as given in ChEMBL document CHEMBL1156480, “Insensitivity to Abeta42-lowering nonsteroidal anti-inflammatory drugs and gamma-secretase inhibitors is common among aggressive presenilin-1 mutations” (J Biol Chem, 2007).
One block for each compound: values may come before it.

Columns and labels:
Type in all cases: cell-based
Design in all cases: scale not given: the % may be the effect or the level left
[1] = target: Presenilin-1 (Homo sapiens) (UniProt P49768); experiment: Reduction of human wild type PS1-induced amyloid beta-40 level in CHO cells overexpressing human APP751 at 100 nM after 24 hrs by liquid phase electrochemiluminescence assay relative to control
[2] = test system: CHO; experiment: Reduction of human PS1 delta exon9 mutant-induced amyloid beta-40 level in CHO cells overexpressing human APP751 at 100 nM after 24 hrs by liquid phase electrochemiluminescence assay relative to control
How it was run: (§1)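 APP751 CHO cells stably expressing PS1-ΔExon9, PS1-L166P or PS1-WT, cultured in parallel in serum-containing medium. Treated 24 h with increasing γ-secretase inhibitor concentrations or DMSO. Conditioned-media Abeta40/Abeta42 quantified by LPECL against synthetic peptide standards (16–2000 pg/ml). Duplicates normalized to DMSO. n = 3, one-way ANOVA with Dunnett's test versus PS1-WT.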

[3] = test system: Presenilin-1 (Homo sapiens), P49768 [L166P]; experiment: Reduction of human PS1 L166P mutant-induced amyloid beta-40 level in CHO cells overexpressing human APP751 at 100 nM after 24 hrs by liquid phase electrochemiluminescence assay relative to control; how it was run: as §1
[4] = target: Presenilin-1 (Homo sapiens) (UniProt P49768); experiment: Reduction of human wild type PS1-induced amyloid beta-42 level in CHO cells overexpressing human APP751 at 100 nM after 24 hrs by liquid phase electrochemiluminescence assay relative to control
[5] = test system: CHO; experiment: Reduction of human PS1 delta exon9 mutant-induced amyloid beta-42 level in CHO cells overexpressing human APP751 at 100 nM after 24 hrs by liquid phase electrochemiluminescence assay relative to control; how it was run: as §1
[6] = test system: Presenilin-1 (Homo sapiens), P49768 [L166P]; experiment: Reduction of human PS1 L166P mutant-induced amyloid beta-42 level in CHO cells overexpressing human APP751 at 100 nM after 24 hrs by liquid phase electrochemiluminescence assay relative to control; how it was run: as §1
[7] = target: Presenilin-1 (Homo sapiens) (UniProt P49768); experiment: Reduction of human wild type PS1-induced amyloid beta-40 level in CHO cells overexpressing human APP751 at 25 nM after 24 hrs by liquid phase electrochemiluminescence assay relative to control
[8] = test system: CHO; experiment: Reduction of human PS1 delta exon9 mutant-induced amyloid beta-40 level in CHO cells overexpressing human APP751 at 25 nM after 24 hrs by liquid phase electrochemiluminescence assay relative to control; how it was run: as §1
[9] = test system: Presenilin-1 (Homo sapiens), P49768 [L166P]; experiment: Reduction of human PS1 L166P mutant-induced amyloid beta-40 level in CHO cells overexpressing human APP751 at 25 nM after 24 hrs by liquid phase electrochemiluminescence assay relative to control; how it was run: as §1
[10] = target: Presenilin-1 (Homo sapiens) (UniProt P49768); experiment: Reduction of human wild type PS1-induced amyloid beta-40 level in CHO cells overexpressing human APP751 at 50 nM after 24 hrs by liquid phase electrochemiluminescence assay relative to control
[11] = test system: CHO; experiment: Reduction of human PS1 delta exon9 mutant-induced amyloid beta40 level in CHO cells overexpressing human APP751 at 50 nM after 24 hrs by liquid phase electrochemiluminescence assay relative to control
[12] = test system: Presenilin-1 (Homo sapiens), P49768 [L166P]; experiment: Reduction of human PS1 L166P mutant-induced amyloid beta-40 level in CHO cells overexpressing human APP751 at 50 nM after 24 hrs by liquid phase electrochemiluminescence assay relative to control; how it was run: as §1
[13] = target: Presenilin-1 (Homo sapiens) (UniProt P49768); experiment: Reduction of human wild type PS1-induced amyloid beta-42 level in CHO cells overexpressing human APP751 at 25 nM after 24 hrs by liquid phase electrochemiluminescence assay relative to control
[14] = test system: CHO; experiment: Reduction of human PS1 delta exon9 mutant-induced amyloid beta-42 level in CHO cells overexpressing human APP751 at 25 nM after 24 hrs by liquid phase electrochemiluminescence assay relative to control; how it was run: as §1
[15] = test system: Presenilin-1 (Homo sapiens), P49768 [L166P]; experiment: Reduction of human PS1 L166P mutant-induced amyloid beta42 level in CHO cells overexpressing human APP751 at 25 nM after 24 hrs by liquid phase electrochemiluminescence assay relative to control; how it was run: as §1
[16] = target: Presenilin-1 (Homo sapiens) (UniProt P49768); experiment: Reduction of human wild type PS1-induced amyloid beta-42 level in CHO cells overexpressing human APP751 at 50 nM after 24 hrs by liquid phase electrochemiluminescence assay relative to control
[17] = test system: CHO; experiment: Reduction of human PS1 delta exon9 mutant-induced amyloid beta-42 level in CHO cells overexpressing human APP751 at 50 nM after 24 hrs by liquid phase electrochemiluminescence assay relative to control
[18] = test system: Presenilin-1 (Homo sapiens), P49768 [L166P]; experiment: Reduction of human PS1 L166P mutant-induced amyloid beta42 level in CHO cells overexpressing human APP751 at 50 nM after 24 hrs by liquid phase electrochemiluminescence assay relative to control; how it was run: as §1
[19] = target: Presenilin-1 (Homo sapiens) (UniProt P49768); experiment: Reduction of human wild type PS1-induced amyloid beta-40 level in CHO cells overexpressing human APP751 at 250 nM after 24 hrs by liquid phase electrochemiluminescence assay relative to control
[20] = test system: CHO; experiment: Reduction of human PS1 delta exon9 mutant-induced amyloid beta-40 level in CHO cells overexpressing human APP751 at 250 nM after 24 hrs by liquid phase electrochemiluminescence assay relative to control; how it was run: as §1
[21] = test system: Presenilin-1 (Homo sapiens), P49768 [L166P]; experiment: Reduction of human PS1 L166P mutant-induced amyloid beta-40 level in CHO cells overexpressing human APP751 at 250 nM after 24 hrs by liquid phase electrochemiluminescence assay relative to control; how it was run: as §1
[22] = target: Presenilin-1 (Homo sapiens) (UniProt P49768); experiment: Reduction of human wild type PS1-induced amyloid beta-40 level in CHO cells overexpressing human APP751 at 500 nM after 24 hrs by liquid phase electrochemiluminescence assay relative to control
[23] = test system: CHO; experiment: Reduction of human PS1 delta exon9 mutant-induced amyloid beta-40 level in CHO cells overexpressing human APP751 at 500 nM after 24 hrs by liquid phase electrochemiluminescence assay relative to control; how it was run: as §1
[24] = test system: Presenilin-1 (Homo sapiens), P49768 [L166P]; experiment: Reduction of human PS1 L166P mutant-induced amyloid beta40 level in CHO cells overexpressing human APP751 at 500 nM after 24 hrs by liquid phase electrochemiluminescence assay relative to control; how it was run: as §1
[25] = target: Presenilin-1 (Homo sapiens) (UniProt P49768); experiment: Reduction of human wild type PS1-induced amyloid beta-42 level in CHO cells overexpressing human APP751 at 250 nM after 24 hrs by liquid phase electrochemiluminescence assay relative to control
[26] = test system: CHO; experiment: Reduction of human PS1 delta exon9 mutant-induced amyloid beta-42 level in CHO cells overexpressing human APP751 at 250 nM after 24 hrs by liquid phase electrochemiluminescence assay relative to control; how it was run: as §1
[27] = test system: Presenilin-1 (Homo sapiens), P49768 [L166P]; experiment: Reduction of human PS1 L166P mutant-induced amyloid beta-42 level in CHO cells overexpressing human APP751 at 250 nM after 24 hrs by liquid phase electrochemiluminescence assay relative to control; how it was run: as §1
[28] = target: Presenilin-1 (Homo sapiens) (UniProt P49768); experiment: Reduction of human wild type PS1-induced amyloid beta-42 level in CHO cells overexpressing human APP751 at 500 nM after 24 hrs by liquid phase electrochemiluminescence assay relative to control
[29] = test system: CHO; experiment: Reduction of human PS1 delta exon9 mutant-induced amyloid beta-42 level in CHO cells overexpressing human APP751 at 500 nM after 24 hrs by liquid phase electrochemiluminescence assay relative to control
[30] = test system: Presenilin-1 (Homo sapiens), P49768 [L166P]; experiment: Reduction of human PS1 L166P mutant-induced amyloid beta-42 level in CHO cells overexpressing human APP751 at 500 nM after 24 hrs by liquid phase electrochemiluminescence assay relative to control; how it was run: as §1

Activity [1]: 5.82%
Activity [3]: 14.9%
Activity [4]: 8.13%
Activity [6]: 34.5%
Activity [7]: 33.8%
Activity [9]: 54.4%
Activity [10]: 14.6%
Activity [12]: 30.3%
Activity [13]: 44%
Activity [15]: 72.3%
Activity [16]: 18.8%
Activity [18]: 50.3%
SMILES: C[C@H](NC(=O)Cc1cc(F)cc(F)c1)C(=O)N[C@H](C(=O)OC(C)(C)C)c1ccccc1
Activity [2]: 60.8%
Activity [5]: 65.9%
Activity [8]: 101%
Activity [11]: 90.2%
Activity [14]: 107%
Activity [17]: 94.9%

Activity [1]: 8.1%
Activity [3]: 41.5%
Activity [19]: 2.95%
Activity [21]: 20.6%
Activity [22]: 1.92%
Activity [24]: 13.1%
Activity [4]: 11.3%
Activity [6]: 62.3%
Activity [25]: 3.28%
Activity [27]: 44.1%
Activity [28]: 2.59%
Activity [30]: 34.2%
SMILES: CC(C)C[C@H](NC(=O)C(Cc1ccccc1)C[C@@H](O)[C@H](Cc1ccccc1)NC(=O)OC(C)(C)C)C(=O)N[C@@H](Cc1ccccc1)C(N)=O (single isomer, unassigned)
Activity [2]: 86.3%
Activity [20]: 54%
Activity [23]: 33.4%
Activity [5]: 98.3%
Activity [26]: 54.5%
Activity [29]: 34.1%
